Results on 18 compounds are retold here after ChEMBL document CHEMBL1128487, “Reduced-size antagonists of luteinizing hormone-releasing hormone active in vitro” (1995).

Square brackets hold non-standard residues; d marks the D form. Peptide text beside a SMILES is read from it. 2Nal = N[C@@H](Cc1ccc2ccccc2c1)C(=O)O

The species named for one assay is Rattus norvegicus. As to the kind of experiment: In vitro inhibition of LH release in rat pituitary cells at a dose of 1 ng LHRH in absence of the compound. Type of assay: functional, Pituitary gland cell. Also noted: unit: ng/mL. In a few lines: (§1)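 Anterior pituitaries from female Sprague-Dawley rats (240-260 g, 18 rats) were minced and dispersed in Gey's solution with trypsin, DNase I and LBBI. Cells were plated in DMEM with 0.45% glucose, 25 mM HEPES, serum, T and 100 nM dexamethasone at about 3.0 × 10^5 cells/mL and cultured 4 days at 37 °C in 8% CO2. Cells were then exposed to antagonist plus 1 ng LHRH in Gey's solution with 0.3% glucose for 2 h. LH in the medium was measured by RIA as ng/mL of RP-3.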

The target of assay [1] is T1, Gonadotropin-releasing hormone receptor (Rattus norvegicus) (UniProt P30969).
T1 sequence (whole entry): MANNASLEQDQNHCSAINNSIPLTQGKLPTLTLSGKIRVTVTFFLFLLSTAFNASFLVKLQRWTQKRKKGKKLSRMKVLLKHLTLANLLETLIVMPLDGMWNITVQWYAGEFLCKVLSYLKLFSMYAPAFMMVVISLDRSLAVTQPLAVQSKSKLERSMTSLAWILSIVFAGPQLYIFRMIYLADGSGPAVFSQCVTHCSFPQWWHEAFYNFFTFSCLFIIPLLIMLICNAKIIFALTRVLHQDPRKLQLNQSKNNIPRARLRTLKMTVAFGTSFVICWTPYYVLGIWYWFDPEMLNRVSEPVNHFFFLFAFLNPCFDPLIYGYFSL
In words: In vitro inhibition of LH release in rat pituitary cells at a dose of 1 ug of analogue and 1 ng of LHRH. It counts as functional, cell-based. The following applies: Pituitary gland cell. In a few lines:
as §1

Assay [2] has as its target T1, Gonadotropin-releasing hormone receptor (Rattus norvegicus). As to the kind of experiment: In vitro inhibition of LH release was determined in rat pituitary cells at a dose of 0.03 ug of analogue and 1 ng of LHRH. Type of assay: functional, cell-based. The following applies: Pituitary gland cell. In a few lines: as §1
The target is the same in assay [3]. As to the kind of experiment: In vitro inhibition of LH release determined in rat pituitary cells at a dose of 3 ug of analogue and 1 ng of LHRH. Type of assay: functional, cell-based. The conditions noted are these: Pituitary gland cell. The essentials:
as §1

Assay [4] has the same target. As to the kind of experiment: In vitro inhibition of LH release was determined in rat pituitary cells at a dose of 0.1 ug of analogue and 1 ng of LHRH. Type of assay: functional, cell-based. The following applies: Pituitary gland cell. The essentials:
as §1

The target is the same in assay [5]. As to the kind of experiment: In vitro antagonistic activity against LH release in rat pituitary cells for control. Type of assay: functional, cell-based. The following applies: Pituitary gland cell. The essentials:
as §1

Assay [6] shares this target. In words: In vitro inhibition of LH release was determined in rat pituitary cells at a dose of 0.3 ug of analogue and 1 ng of LHRH. It counts as functional, cell-based. The conditions noted are these: Pituitary gland cell. In a few lines: as §1
Assay [7] shares this target. In words: In vitro inhibition of LH release was determined in rat pituitary cells at a dose of 30 ug of analogue and 1 ng of LHRH. It counts as functional, cell-based. The following applies: Pituitary gland cell. The essentials:
as §1

Assay [8] has the same target. As to the kind of experiment: In vitro inhibition of LH release was determined in rat pituitary cells at a dose of 10 ug of analogue and 1 ng of LHRH. It counts as functional, cell-based. The following applies: Pituitary gland cell. The essentials: as §1

As to `CC(=O)N[C@H](Cc1ccc2ccccc2c1)C(=O)N[C@@H](CO)C(=O)N[C@@H](Cc1ccc(O)cc1)C(=O)N[C@H](Cc1cccnc1)C(=O)N[C@@H](CC(C)C)C(=O)N[C@@H](CCCN=C(N)N)C(=O)N1CCC[C@H]1C(=O)N[C@H](C)C(N)=O`, the Activity in the assay listed under Rattus norvegicus was 251.
Take `CC(=O)N[C@@H](Cc1ccc(Cl)cc1)C(=O)N[C@@H](Cc1cccnc1)C(=O)N[C@@H](CO)C(=O)N[C@@H](Cc1ccc(O)cc1)C(=O)NC(Cc1ccc2ccccc2c1)C(=O)N[C@@H](CC(C)C)C(=O)N[C@@H](CCCN=C(N)N)C(=O)N1CCC[C@H]1C(=O)N[C@H](C)C(N)=O` (stereo in doubt): the Activity in [1] turned out to be 145; in assay [2] it was 152; in assay [3], 77; in [4], 165; in the assay listed under Rattus norvegicus, 151; in assay [5], 3.5. In assay [6], this compound yielded an Activity of 152.
For `CCNC(=O)[C@@H]1CCCN1C(=O)[C@H](CC(C)C)NC(=O)[C@H](Cc1ccc2ccccc2c1)NC(=O)[C@H](Cc1ccc(O)cc1)NC(=O)[C@H](CO)NC(=O)[C@H](Cc1ccc2ccccc2c1)NC(C)=O` (Ac-[2Nal]SY[2Nal]LP-NHEt), the Activity in assay [1] was 155; in [7], 11; in assay [3], 151; in the assay filed under Rattus norvegicus, 145; in assay [5] it was 3.1; in [6] it was 148. Further, the Activity in assay [8] turned out to be 55.
With `CCNC(=O)[C@@H]1CCCN1C(=O)[C@H](CCCCNC(C)C)NC(=O)[C@H](CC(C)C)NC(=O)C(Cc1ccc2ccccc2c1)NC(=O)[C@H](Cc1ccc(O)cc1)NC(=O)[C@H](CO)NC(=O)C(Cc1ccc2ccccc2c1)NC(C)=O` (stereo in doubt), the Activity in assay [1] came to 6; in assay [2], 146; in [3] it was 4; in assay [4], 133; in the assay listed under Rattus norvegicus, 148; in [5], 3.5. In assay [6], this compound returned an Activity of 26.
Turning to `CC(=O)NC(Cc1ccc2ccccc2c1)C(=O)N[C@@H](CO)C(=O)N[C@@H](Cc1ccc(O)cc1)C(=O)NC(Cc1ccc2ccccc2c1)C(=O)N[C@@H](CC(C)C)C(=O)N[C@@H](CCCCNC(C)C)C(=O)N1CCC[C@H]1C(=O)N[C@H](C)C(N)=O` (stereo in doubt), the Activity in assay [1] is 55; in assay [2], 127; in assay [3], 23; in assay [4], 135; in the assay listed under Rattus norvegicus, 149; in assay [5] it was 2.1. Also, in assay [6], the Activity came to 104.
Regarding `CC(=O)N[C@@H](Cc1ccc2ccccc2c1)C(=O)N[C@@H](CO)C(=O)N[C@@H](Cc1ccc2ccccc2c1)C(=O)N[C@@H](CC(C)C)C(=O)N[C@@H](CCCN=C(N)N)C(=O)N1CCC[C@H]1C(=O)N[C@@H](C)C(N)=O` (Ac-[2Nal]S[2Nal]LRPA-NH2), the Activity in [1] amounted to 13; in assay [3], 4; in assay [4] it was 117; in the assay listed under Rattus norvegicus it was 155; in [5], 2.3; in assay [6], 37.
For `CC(=O)N[C@H](Cc1ccc2ccccc2c1)C(=O)N[C@@H](CO)C(=O)N[C@@H](Cc1ccc(O)cc1)C(=O)N[C@H](CCCCNC(=O)c1ccccn1)C(=O)N[C@@H](CC(C)C)C(=O)N[C@@H](CCCN=C(N)N)C(=O)N1CCC[C@H]1C(=O)N[C@H](C)C(N)=O`, the Activity in [1] turned out to be 67; in assay [3], 29; in [4], 201; in the assay filed under Rattus norvegicus it was 241; in [5], 6.3; in assay [6] it was 154.
`CC(=O)N[C@H](Cc1ccc2ccccc2c1)C(=O)N[C@@H](CO)C(=O)N[C@@H](Cc1ccc(O)cc1)C(=O)N[C@H](Cc1ccc2ccccc2c1)C(=O)N[C@@H](CC(C)C)C(=O)N[C@@H](CCCN=C(N)N)C(=O)N1CCC[C@H]1C(N)=O`: the Activity amounted to 4 in assay [1]; 154 in assay [2]; 3 in assay [3]; 74 in assay [4]; 167 in the assay listed under Rattus norvegicus; 4.1 in assay [5]. In [6], the Activity was 13.
With `CCNC(=O)[C@@H]1CCCN1C(=O)C(CCCN=C(N)N)NC(=O)[C@H](CC(C)C)NC(=O)[C@H](CCCCNC(=O)c1ccccn1)NC(=O)C(CCCCNC(=O)c1ccccn1)NC(=O)[C@H](CO)NC(=O)[C@H](Cc1ccc2ccccc2c1)NC(C)=O` (stereo not given in full), the Activity in [1] came out at 8; in assay [2], 108; in assay [4], 72; in assay [5] it was 2.1; in assay [6] it was 27.
Regarding `CC(C)C[C@H](NC(=O)C(Cc1ccc2ccccc2c1)NC(=O)[C@H](Cc1ccc(O)cc1)NC(=O)[C@H](CO)NC(=O)[C@H](Cc1cccnc1)NC(=O)[C@H](Cc1ccc(Cl)cc1)NC(=O)[C@@H]1CCC(=O)N1)C(=O)N[C@@H](CCCN=C(N)N)C(=O)N1CCC[C@H]1C(=O)N[C@H](C)C(N)=O` (stereo in doubt), the Activity in assay [1] amounted to 149; in [2], 165; in assay [4], 158; in the assay listed under Rattus norvegicus it was 132; in [5], 3.8; in assay [6], 170.
As for `CCNC(=O)[C@@H]1CCCN1C(=O)[C@H](CCCN=C(N)N)NC(=O)[C@H](CC(C)C)NC(=O)[C@@H](Cc1c[nH]c2ccccc12)NC(=O)[C@H](Cc1ccc(O)cc1)NC(=O)[C@H](CO)NC(=O)[C@@H](Cc1ccc2ccccc2c1)NC(C)=O`, the Activity in [1] stood at 2; in [2] it was 85; in [4] it was 40; in the assay listed under Rattus norvegicus, 149; in assay [5] it was 2.1; in assay [6], 10.
The compound `CCNC(=O)[C@@H]1CCCN1C(=O)[C@H](CCCN=C(N)N)NC(=O)[C@H](CC(C)C)NC(=O)[C@@H](CCCCNC(=O)c1ccccn1)NC(=O)[C@H](CCCCNC(=O)c1ccccn1)NC(=O)[C@H](CO)NC(=O)[C@@H](Cc1ccc2ccccc2c1)NC(C)=O` showed an Activity in the assay filed under Rattus norvegicus of 149.
As for `CC(=O)N[C@H](Cc1ccc2ccccc2c1)C(=O)N[C@@H](CO)C(=O)N[C@@H](CCCCNC(=O)c1ccccn1)C(=O)N[C@H](CCCCNC(=O)c1ccccn1)C(=O)N[C@@H](CC(C)C)C(=O)N[C@@H](CCCN=C(N)N)C(=O)N1CCC[C@H]1C(=O)N[C@H](C)C(N)=O`, the Activity in assay [1] was 26; in assay [3], 8; in assay [4], 118; in the assay listed under Rattus norvegicus, 224; in [5], 7.2; in [6], 60.
As to `CC(=O)N[C@@H](Cc1ccc2ccccc2c1)C(=O)N[C@@H](CO)C(=O)N[C@@H](Cc1ccc(O)cc1)C(=O)N[C@@H](Cc1cccnc1)C(=O)N[C@@H](CC(C)C)C(=O)N[C@@H](CCCN=C(N)N)C(=O)N1CCC[C@H]1C(=O)N[C@H](C)C(N)=O`, the Activity in assay [1] came out at 33; in [3] it was 11; in assay [4] it was 112; in assay [5] it was 4.8; in assay [6], 72.
Consider `CCNC(=O)[C@@H]1CCCN1C(=O)[C@H](CCCCNC(C)C)NC(=O)[C@H](CC(C)C)NC(=O)[C@H](CCCCNC(=O)c1ccccn1)NC(=O)[C@H](Cc1ccc(O)cc1)NC(=O)[C@H](CO)NC(=O)[C@H](Cc1ccc2ccccc2c1)NC(C)=O`, for which the Activity was determined as 118 in assay [1]; 194 in assay [2]; 200 in assay [4]; 3.5 in [5]; 157 in [6].
On to `CC(=O)N[C@H](Cc1ccc2ccccc2c1)C(=O)N[C@@H](CO)C(=O)N[C@@H](Cc1ccc(O)cc1)C(=O)N[C@H](Cc1ccc2ccccc2c1)C(=O)N[C@@H](CC(C)C)C(=O)N[C@@H](CCCN=C(N)N)C(=O)N1CCC[C@H]1C(=O)NCC(N)=O`, for which the Activity came to 50 in [1]; 45 in assay [3]; 157 in assay [4]; 132 in the assay listed under Rattus norvegicus; 3.8 in [5]; 112 in assay [6].
For the compound `CCNC(=O)[C@@H]1CCCN1C(=O)[C@H](CCCN=C(N)N)NC(=O)[C@H](CC(C)C)NC(=O)[C@@H](Cc1cccnc1)NC(=O)[C@H](Cc1ccc(O)cc1)NC(=O)[C@H](CO)NC(=O)[C@@H](Cc1ccc2ccccc2c1)NC(C)=O`, the Activity in [1] is 34; in [3], 14; in assay [4], 134; in the assay listed under Rattus norvegicus, 279; in [5] it was 9; in [6], 69.
Consider `CCNC(=O)[C@@H]1CCCN1C(=O)[C@H](CCCCNC(C)C)NC(=O)[C@H](CC(C)C)NC(=O)[C@@H](CCCCNC(=O)c1ccccn1)NC(=O)[C@H](Cc1ccc(O)cc1)NC(=O)[C@H](CO)NC(=O)[C@@H](Cc1ccc2ccccc2c1)NC(C)=O`, for which the Activity in the assay filed under Rattus norvegicus is 151.
